Source: the EternaBench riboswitch data

Tested on: MS2 coat protein
Experiment: apparent Kd, MS2 coat protein; higher = weaker binding; RNA-MaP array; FMN 200 µM where present
Summary of the method: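 SNAP-549-labelled MS2 coat protein, doubled from 0.7 or 1.5 nM to 3 µM, was titrated over designs transcribed by stalled E. coli RNA polymerase on Illumina sequencing-chip clusters. Titrations were run without and then with constant ligand in 100 mM Tris-HCl pH 7.5, 80 mM KCl, 4 mM MgCl2, BSA, DTT, yeast tRNA and Tween-20. The apparent Kd is the median of filtered per-cluster fits to green signal normalised to red-channel RNA signal and control-cluster median Fmax.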

[1] = designed as: OFF switch for flavin mononucleotide, no ligand
[2] = ligand present: flavin mononucleotide, designed as: OFF switch for flavin mononucleotide
[3] = designed as: ON switch for flavin mononucleotide, no ligand
[4] = ligand present: flavin mononucleotide, designed as: ON switch for flavin mononucleotide

| Sequence | apparent Kd [1] [µM] | apparent Kd [2] [µM] | apparent Kd [3] [µM] | apparent Kd [4] [µM] |
| --- | --- | --- | --- | --- |
| CAGGUAGACUGAGGAUAUACAUCUCUGGGCAAACCAGAGUAAAAUUCGACAUGAGGAUCACCCAUGUAGAAGGCAGUCUGCCUG | 0.017 | 0.0241 | – | – |
| UGCAGACGAGGAUAUGAUCAAUAAUACAUGAGGAUCACCCAUGUAAUACUGAUCCAUGGAUCAGAAGGCGUCUGCU | 0.0162 | 0.0246 | – | – |
| GUCGGAAACGACAAGUAGCAAUCGGAGGAUAUUCAUUAAAACAUGAGGAUCACCCAUGUAAAUUGGGAGAAGGCCGAUUGCUAC | – | – | 0.0178 | 0.00531 |
| UUACUAUCACAGAAGGGUAGAUAGUAUAUAGAUGCAGGAUAUGUGACAUGAGGAUCACCCAUGUUUCACCGACAUGAGGAUCAC | 0.0604 | 0.0662 | – | – |
| UAGAAGUCAGGAUAUGCAUGGCGGGACUUGCGUCGUGGCGUGCAGAAGGGACAUGAGGAUCACCCAUGUGGAGU | 0.179 | 0.23 | – | – |
| UUAUCUUGUCAAGGAUAUGUAGUAUUGAUCUGAAAACAUGAGGAUCACCCAUGUAUAUGGUGGGAACAGAAGGUGAAUGUUGAA | 0.823 | 0.727 | – | – |
| AAACACGGACAUGAGGAUCACCCAUGUGGCGAAAGCCUUGGGAGAAGGCCGAUUGCAAAGCAAUCGGAGGAUAUCCAUACCGUG | – | – | 0.0178 | 0.00603 |
| GUGUACAUAUCAGGAUAUCUAUUUCCUACAUGAGGAUCACCCAUGUAGAUGAUCACCCAUGUAAAGGAGAAGGGAUAUGUAUAC | – | – | 0.384 | 0.222 |
| CGUAACUACAUAGGAUAUUGAUACAUGAGGAUCACCCAUGUUAUAGGGAUUAGUAUAAUAUUAAGCAAGAAGGAUGAAGUUACG | – | – | 0.0234 | 0.0148 |
| GAUGAGGUAGGAUAUACGAUAAUAUAGGGUAGAUAUAUAACACAUGAGGAUCACCCAUGUAGAAGGACCAGUAC | 0.0386 | 0.0612 | – | – |
| GUGUAGGCAGGAUAUACAUGAGGAUCACCCAUGUGAAUAAGAUAGAAUAAGAUAAAGUGUAGAAGGGUUAGUGU | 0.0407 | 0.0324 | – | – |
| UUUGGGUGGCUGGAGGAUAUUCGAGUGGUUACAUGAGGAUCACCCAUGUGUCGCGCGGUACGCGAGGAGAAGGCUGGCGGCCGUU | – | – | 0.0797 | 0.037 |
| UGUCGGAGCAGAGGAUAUUACAUGAGGAUCACCCAUGUAUGGACCAAUAGCUGGAAACAGCAAUGUAAGAAGGCUGCUCCGACA | 0.0183 | 0.215 | – | – |
| AAGCGAAAGCUAAAAUAUCUAUCAGAGGAUAUUUAUGAUACAUGAGGAUCACCCAUGUGGCGCUGGGAGAAGGCUGAUAGAUAA | – | – | 0.0129 | 0.00679 |
| ACUUUACGAGGAUAUACUGUCGGGCCUCGGGCGUCCAUGCGACAUGAGGAUCACCCAUGUAGAAGGCGUUUACU | 0.0251 | 0.0515 | – | – |
| UUGUGGGAGCAGGAUAUCUUAGUUUGGUUGUGUGGAGAAGGGCUGACAUGAGGAUCACCCAUGUGGUCCUAGAU | 0.0241 | 0.0295 | – | – |
| CGCAACAUACAGAAGGAGUAAUUUAGAAGUGUACUAGGAUAUGUUUACAUGAGGAUCACCCAUGUCGAUGGGUAAAUAGUUGCG | 0.988 | 0.437 | – | – |
| ACGUGUCGUGUAGGAUAUGACACAGGAAACUGGUCAGAAGGACAUGAGGAUCACCCAUGUAGAGUGUGUAAGGAUGACGUAUGC | 0.052 | 0.199 | – | – |
| ACACAUGAGGAUCACCCAUGUACGCGCUGACAGGAGGUCUCACAGGAUAUAUGUAGUGAUGCUACAUAGAAGGGUGAUACCGCG | – | – | 0.0675 | 0.0162 |

| Sequence | apparent Kd [1] [µM] | apparent Kd [2] [µM] | apparent Kd [3] [µM] | apparent Kd [4] [µM] |
| --- | --- | --- | --- | --- |
| AGCAGUACAGGAUAUACAUGAGGAUCACCCAUGUGAAAAUUAAGUGGCGUACCACAAAGUAGAAGGGUACUGCA | 0.032 | 0.117 | – | – |
| GCACUUAAAAUUGAACCGUUUCGAACAUGAGGAUCACCCAUGUAGGAUAUGCUAAUAGUAUUGAAGCAGAAGGACAAUAAGUGC | 0.00617 | 0.00599 | – | – |
| UGAGCCUCGUGAGGAUAUACAUGAGGAUCACCCAUGUAAAUGGAAUAACGGAGGAAACUCCGAAUGUAGAAGGCACGAGGCUCA | 0.0813 | 0.84 | – | – |
| AAGAAGUAAGGAUAUGCAUGGCGGGACUUGCGUCGUGGCGUGCAGAAGGUACAUGAGGAUCACCCAUGUAAAGA | 0.0272 | 0.0154 | – | – |
| GUACAUGAGCAGAAGGGCAAUUAAUUAAAUUUUUAUGUUUAUCAGAUAUGCAGGAUAUGUUAAACAUGAGGAUCACCCAUGUAC | – | – | 0.129 | 0.0658 |
| UAUUAAUGCAAGGAUAUGCUAUUAAUUUAUUUUGCAGAAGGUGCAACAUGAGGAUCACCCAUGUUGGAGGGUAU | 0.022 | 0.0343 | – | – |
| GUAGCAUACCGAGGAUAUUCAUGGAAUAAAUAAACAUGAGGAUCACCCAUGUGGCGAAAGCCUAGGGAGAAGGCGGAAUGCUAC | – | – | 0.269 | 0.446 |
| CAUGCACAUGAGGAUCACCCAUGUCAGGAUAUCUAUCAUAGCAUCGAAAGAUGCGGGUAGAGAAGGGACAACCC | 0.0162 | 0.0164 | – | – |
| CGUACUGAAGUGAGGAUAUUGUCUCGGAUACGAAACAAGAAGGCACAUGAGGAUCACCCAUGUAAACAGUACGA | 0.0175 | 0.0142 | – | – |
| CUGUUUCGUGUAGGAUAUGCAUAUUCCCAUUAUGCAGAAGGACAUGAGGAUCACCCAUGUAUGUUAUUAUCAUGUGUUACAUGC | 0.051 | 0.432 | – | – |
| CUGUUCUGUGUAGGAUAUGCAUAUUCCCAUUAUGCAGAAGGACAUGAGGAUCACCCAUGUAUGUUAUUAUCAUGUGUUACAUGC | 0.0376 | 0.146 | – | – |
| UGGUCAUGAUCAGGAUAUUAACAUGGGCUACAUUAAGAAGGGAUAGUGAGAUACGAACUGAACGACAUGAGGAUCACCCAUGUU | – | – | 0.0404 | 0.0304 |
| CCGGAUAUGCAGGAUAUCGUAUCGGAAACGAUACGAGAAGGGUAUACAUGAGGAUCACCCAUGUGCCUUACCGG | 0.0197 | 0.0219 | – | – |
| AAUAACAGAGGAUAUACUAUUUUAUGUGUUUGUUAUUUUAAACAUGAGGAUCACCCAUGUAGAAGGCUGAAUAA | 0.0243 | 0.0221 | – | – |
| AGCUACGUUUCGUAGCAGUGUCAUCGAGAAGGCUCAUAUACAUGAGGAUCACCCAUGUUUUCAUGGGAGGAUAUCGAUGAUACA | – | – | 0.108 | 0.00876 |
| UUACUCAUGUAAGGAUAUGCAGCCGUUUCGGCUGCAGAAGGUACUAUAAUACAUGAGGAUCACCCAUGUCUAUACAAUAAAGAC | – | – | 0.0629 | 0.026 |
| GGAUCGAAAGUGAGGAUAUGCUGGUCCUUGGAUCAGCAGAAGGCACAUGAGGAUCACCCAUGUGAUUUCGAUCC | 0.0166 | 0.025 | – | – |
| AGUCAGACAGGAUAUACGUGAGUGGAAAAAGUAUGUCCACUACAUGAGGAUCACCCAUGUAGAAGGGUCUGACA | 0.0177 | 0.0146 | – | – |
| GUAUCGUGAGGAUAUCUAGACUGACUUAGUACAUGUCAGCUGGAGAAGGCACAUGAGGAUCACCCAUGUGAUUA | 0.0226 | 0.0737 | – | – |

| Sequence | apparent Kd [1] [µM] | apparent Kd [2] [µM] | apparent Kd [3] [µM] | apparent Kd [4] [µM] |
| --- | --- | --- | --- | --- |
| AUAUGAUAGAUAGGAUAUACUGAGGUUGAAUGGGUAGAAGGAUCGAUAGGGAAGAAUACAUGAGGAUCACCCAUGUUGUGGAUU | – | – | 0.0769 | 0.0578 |
| GGAUGACAAAGUCAUCCUUAACGAACAUGAGGAUCACCCAUGUAGGAUAUGCUACUCAAAGAGUAGCAGAAGGACAUGUGUCUU | 0.0311 | 0.159 | – | – |
| AAAUAAAGGAUUAAGGAUAUAUCACAUGAAACAUGAGGAUCACCCAUGUAAUAAUAUAAAGGGUGAUAGAAGGUAGUUUAUAAAUA | – | – | 0.415 | 0.44 |
| GACUGCCGAGGAUAUACAUGAGGAUCACCCAUGUGCUUCAGCAUUUUUUAAUGCAUGGGUAGAAGGCGGUAGUU | 0.0354 | 0.0607 | – | – |
| ACGUAUCAUGUAGGAUAUGACCCAGGAAAUUGGUCAGAAGGACAUGAGGAUCACCCAUGUAGAGUAUGUUAGGAUGACGUAUGC | 0.115 | 0.165 | – | – |
| ACAAAUUAGUGAGGAUAUGCUAAAUUUAUAACAGCAGAAGGCACAAACCUCAAGACAUGAGGAUCACCCAUGUGGAAUAUAGAU | 0.068 | 0.139 | – | – |
| CGAUGUUAUGUCAGGAUAUGCGUUGCGAAAGCAAUGUAGAAGGGACAUGAGGAUCACCCAUGUGCUAACCAUCG | 0.0187 | 0.0511 | – | – |
| ACUUUACGAGGAUAUACUGUCGGGCCUCGGGCAUACAUGCGACAUGAGGAUCACCCAUGUAGAAGGCGUUUACU | 0.0295 | 0.092 | – | – |
| CAUUUACAUGAGGAUCACCCAUGUGAGGAUAUGGAAUGGUUCAUUGUCUGACCUCCUUCUAGAAGGCACAUCUC | 0.0296 | 0.0305 | – | – |
| AUCAGCUCGUCAGGAUAUACGUCACUGCGUCAGCAGUGUGGGAAGAUCACAUGAGGAUCACCCAUGUAGAAGGGACGAGCUGAU | 0.635 | 0.0204 | – | – |
| AAAGUGUCAGGAUAUGCGAAGGCAUCUGACAGAUGAGGAUCGCAGAAGGGACAUGAGGAUCACCCAUGUAAAAA | 0.0452 | 0.122 | – | – |
| UAUAAAAUAGGAUGACAUGAGGAUCACCCAUGUUGCGCGAGGAGAAGGCCCAUUCGGCAACUAUGGGAGGAUAUCCAUCGCCUG | – | – | 0.0665 | 0.0241 |
| GACAUUGGCAAGAAGGCAAACAUGAGGAUCACCCAUGUUCUGCAUGUAUAUUGAGGAUAUUGCCAAUGUAUGUGGAUCACCCAA | 0.00636 | 0.0233 | – | – |
| GGUGCGUAUGUGAGGAUAUGCUGGUCCUUGGCUCGGCAGAAGGCACAUGAGGAUCACCCAUGUGGUGUCGUACC | 0.278 | 0.0509 | – | – |
| GAUCGACCUGAGAAGGCACAUGAGGAUCACCCAUGUUGAACCAUACAUGCCACAAAGUGGCAAUGUGAGGAUAUCAGGUCGAUC | 0.00654 | 0.0121 | – | – |
| AGUACUACAGGAUAUACGAGGGAGGUCCACGUGACCCUUCUACAUGAGGAUCACCCAUGUAGAAGGGUAGUACA | 0.0139 | 0.0139 | – | – |
| CUUUUGUGAGGAUAUCAGUAGUAAAUAAAUAAAUUAACUACUGAGAAGGCACAUGAGGAUCACCCAUGUUCCUU | 0.013 | 0.0294 | – | – |
| GAUAGAGAGCAGGAUAUCAUAGAAAUGUAUGAAUGAGAAGGGCUCACAUGAGGAUCACCCAUGUGGUCCUAGAU | 0.0258 | 0.236 | – | – |
